Sampled rows, rich in hits. Any-hit rate of the full collection: about 3.6%.
PAFAH1B3 FP inh – blocks human PAF acetylhydrolase 1B catalytic subunit 3; Q15102; inhibition, % at 3.39 µM; hit rate 0.28% among 340,000; recombinant PAFAH1B3, FP-rhodamine probe, fluorescence polarization;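 active = inhibition above the screen-wide average of all tested compounds plus 3 SD, cut at about 25% in these data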;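 note: 0% = enzyme with DMSO only and 100% = wells lacking PAFAH1B3 protein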
Target sequence (Q15102 whole entry, looked up): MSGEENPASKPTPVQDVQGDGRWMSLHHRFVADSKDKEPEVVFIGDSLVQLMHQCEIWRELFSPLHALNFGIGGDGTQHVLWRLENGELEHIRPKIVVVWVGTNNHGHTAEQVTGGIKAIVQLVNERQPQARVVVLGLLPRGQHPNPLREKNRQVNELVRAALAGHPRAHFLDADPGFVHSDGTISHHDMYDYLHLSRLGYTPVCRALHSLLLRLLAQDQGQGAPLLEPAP
VIM-2 inh – blocks Pseudomonas aeruginosa VIM-2 metallo-beta-lactamase. purified VIM-2, nitrocefin hydrolysis, epi-absorbance fluorescence. inhibition, % at 5.6 µM. hit rate 0.89% among 290,000;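 active = inhibition above the mean of all tested compounds plus 3 SD, cutoff set per screening run, cut at about 7.5% in these data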;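 note: red hydrolysis product quenches plate fluorescence so inhibitors raise well fluorescence; 0% = enzyme with DMSO and 100% = DMSO without enzyme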
IMP-1 inh – blocks Pseudomonas aeruginosa IMP-1 metallo-beta-lactamase; purified IMP-1, nitrocefin hydrolysis, epi-absorbance fluorescence; inhibition, % at 5.6 µM; hit rate 0.45% among 290,000;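 active = inhibition above the mean plus 3 SD of all compounds in the same screening run, cut at about 4.5% in these data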;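 note: 0% = IMP-1 with DMSO and 100% = DMSO wells lacking enzyme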
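System: purified IMP-1 / Input: IMP-1 dispensed at 0.2 nM / Medium: 50 mM HEPES pH 7.1, 50 µM ZnSO4, 0.05% Brij 35 / Timing: 15 min enzyme–compound preincubation, then 25 min nitrocefin reaction, 25 °C / Technique: plate fluorescence quenching by hydrolysis product, ex 480/em 530 nm / Repeats: singlicate testing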
PAFAH2 FP inh – PAFAH2 (human) inhibition; hit rate 0.99% among 340,000; recombinant PAFAH2, FP-rhodamine activity probe, fluorescence polarization; inhibition, % at 3.39 µM;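 active = inhibition above the mean over all tested compounds plus 3 SD, cut at about 30% in these data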;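 note: inhibitors block probe labeling of enzyme so polarization drops; 0% = enzyme with DMSO and 100% = wells lacking PAFAH2 protein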
PAFAH1B2 FP inh – blocks human PAF acetylhydrolase 1b catalytic subunit 2; P68402; recombinant PAFAH1B2, FP-rhodamine activity probe, fluorescence polarization; inhibition, % at 3.39 µM; hit rate 1.2% among 340,000; AID 492953;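 active = inhibition above the mean of all tested compounds plus 3 SD, cut at about 24% in these data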;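 note: 0% = enzyme with DMSO and 100% = wells lacking PAFAH1B2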
pPAFAH FP inh – pPAFAH (human) enzyme inhibition | Q13093 | recombinant pPAFAH, FP-rhodamine probe fluorescence polarization | inhibition, % at 3.39 µM | hit rate 1.5% among 330,000;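 active = inhibition above the mean inhibition across the screen plus 3 SD, cut at about 25% in these data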;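 note: inhibitors block binding of the rhodamine activity-based probe so polarization drops; 0% = enzyme with DMSO and 100% = wells lacking pPAFAH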
Target sequence (Q13093 whole entry, looked up): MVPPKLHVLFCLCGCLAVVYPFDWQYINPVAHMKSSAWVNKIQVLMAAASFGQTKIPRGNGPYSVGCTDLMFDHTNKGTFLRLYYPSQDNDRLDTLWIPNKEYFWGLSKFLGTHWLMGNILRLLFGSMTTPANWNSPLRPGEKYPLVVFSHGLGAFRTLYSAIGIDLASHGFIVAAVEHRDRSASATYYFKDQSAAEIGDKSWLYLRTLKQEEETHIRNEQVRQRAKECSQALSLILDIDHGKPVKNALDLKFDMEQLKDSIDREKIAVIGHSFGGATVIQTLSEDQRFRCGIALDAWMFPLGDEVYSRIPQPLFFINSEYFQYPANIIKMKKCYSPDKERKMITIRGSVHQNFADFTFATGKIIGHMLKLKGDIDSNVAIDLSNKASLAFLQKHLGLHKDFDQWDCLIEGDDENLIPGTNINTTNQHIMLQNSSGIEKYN
The depositor's hits bear a star; . = no result shown.

SMILES | PAFAH1B3 FP inh | VIM-2 inh | IMP-1 inh | PAFAH2 FP inh | PAFAH1B2 FP inh | pPAFAH FP inh
On1c(-c2ccccc2)nc2ccc(Cl)cc21 | 7 | -5 | 5.2* | 3 | -1 | 9
CNc1ccc(Br)cc(C(=O)/C=C/c2ccc(OC)cc2OC)c1=O | 18 | -2 | 0 | 13 | 2 | 25*
COc1cccc(C=Nc2ccc(N3CCOCC3)cc2)c1O | -2 | -1 | -19 | 1 | 0 | 7
COc1ccc(CNC(=O)COC(=O)c2ccc3ncsc3c2)cc1OC | -1 | . | . | 2 | 4 | 3
COc1ccc(CC(=O)Nc2ccncc2Cl)cc1 | 8 | -1 | -2 | 4 | 3 | 1
COc1cc2cccc(OC)c(=O)c2c(O)c1OC | 7 | 1 | -2 | 11 | 3 | -7
CCOc1cc(/C=C2\C(=N)N3N=C(CC)SC3=NC2=O)ccc1OCCOc1ccc(NC(C)=O)cc1 | 5 | 5 | 0 | -5 | 3 | 3
O=C(COC(=O)CNC(=O)c1ccc(Cl)cc1Cl)Nc1cccc(S(=O)(=O)N2CCCC2)c1 | 4 | . | . | 4 | 1 | 30*
CC(=O)Nc1cccc(NC(=O)CSc2ncc(C(=O)Nc3ccccc3)c(=O)n2C)c1 | 4 | . | . | -3 | 2 | 4
COc1cc(NC(=O)C2CSC3(C)CCC(=O)N23)c(OC)cc1Cl (configuration not stated) | 2 | . | . | 4 | 2 | -1
C/C(O)=c1/c(=O)nc2cccc3c2=c1c1ccccc1c3=O | -1 | 10* | 4 | -3 | 1 | .
CCC(CC)NC(=O)COC(=O)c1ccc(OCc2ccc(C(C)=O)cc2OC)c(OC)c1 | 4 | 0 | -1 | 77* | -3 | 27*
O=C(NCCC1=CCCCC1)c1ccc(Cl)c(S(=O)(=O)Nc2ccccc2)c1 | -8 | -1 | 0 | 11 | 28* | 16
CCN1CCN(c2ccc(NC(=O)c3cccc(OCc4ccccc4)c3)cc2)CC1 | 11 | 5 | -3 | 3 | 2 | 8
O=C(CCl)NC(Cc1ccccc1)C(=O)OCC(=O)c1ccc(-c2ccccc2)cc1 (configuration not stated) | 13 | . | . | 2 | 9 | .
COc1cc(OC)c(C(=O)OCC(=O)Nc2cc(C)on2)cc1OC | 4 | 1 | -3 | 5 | -3 | -1
COc1cccc(OCCNc2cc(N3CCCCC3)ccc2[N+](=O)[O-])c1 | 10 | 1 | 47* | -1 | -5 | 8
Cc1cccc(C)c1NC(=O)COC(=O)c1cccc2c1C(=O)c1ccccc1C2=O | -3 | -1 | 2 | 10 | -13 | 4
CCOC(=O)/C(N=Nc1sc(C(=O)OC)c(C)c1C(=O)OCC)=C(\O)CCl | 7 | 0 | 4.7* | -6 | -1 | -7
N#C/C(=C\c1ccc(O)c(O)c1)C(=O)NCCc1ccccc1 | 15 | . | . | 36* | 64* | 27*
O=C(O)CCn1cc(/C=C\C(=O)c2ccc(Cl)cc2)c(-c2cccc(Br)c2)n1 | 6 | 0 | 1 | 6 | 46* | 2
O=C(N/N=C\c1c(O)ccc2ccccc12)c1ccc(O)cc1 | 41* | -2 | -2 | -14 | 21 | 26*
O=C(Cn1[nH]c(=O)c2ccccc2c1=O)NNC(=O)c1ccccc1 | 8 | 1 | -4 | 1 | 4 | 12
O=C(COC(=O)COc1ccccc1)NC12CC3CC(CC(C3)C1)C2 | -2 | . | . | 2 | 25* | 13
CCOc1ccc(/C=C2/Sc3ccc(C(=O)NCC4CCCO4)cc3N(C)C2=O)cc1OC (configuration not stated) | 4 | 8.6* | 0 | 3 | 0 | 5
SMILES | PAFAH1B3 FP inh | VIM-2 inh | IMP-1 inh | PAFAH2 FP inh | PAFAH1B2 FP inh | pPAFAH FP inh
Cc1nc(N2CCN(c3ccccn3)CC2)c2c(C)c(C(=O)N3CCN(c4ccccc4F)CC3)sc2n1 | 7 | 2 | 3 | 1 | -2 | 0
CCOc1cc(/C=C2\COc3ccccc3C2=O)cc(Br)c1OCC(=O)N(C)C | 8 | -1 | -2 | -2 | 2 | -4
O=C(O)CC/C(=C\c1ccc(N2CCCC2)c([N+](=O)[O-])c1)c1nc2ccccc2s1 | 9 | 2 | -2 | 17 | 103* | 16
COc1cc(/C=N\NC(=O)c2ccc(C)nc2)ccc1OC(=O)c1ccc2c(c1)OCO2 | -158 | -2 | -3 | -128 | -86 | -11
CN1CCc2c(sc(NC(=O)c3ccc4ccccc4c3)c2C(N)=O)C1 | 1 | 1 | 2 | -3 | 2 | 1
Cc1cc(OC(C)C(=O)NCc2ccncc2)c2c(C)c(C)c(=O)oc2c1 (configuration not stated) | 0 | 9.3* | -1 | 4 | -3 | -5
O=C1N[C@@H](Cc2c[nH]c3ccccc23)COC(=O)[C@H](Cc2ccc(F)cc2)C/C=C\C[C@@H]1CC(=O)N(CCO)Cc1ccccc1 | 7 | . | . | 1 | 7 | 7
O=C(O)C1=C(C(=O)Nc2cccc(C(F)(F)F)c2)CCCC1 | -3 | 5 | 18* | 6 | 8 | -9
Cc1ccc(NS(=O)(=O)c2ccc3[nH]c(=O)sc3c2)cc1 | -4 | -3 | -3 | -1 | 22 | 29*
O=C(O)c1ccc2c(=O)n3c(nc2c1)/C(=C/c1ccc(C(F)(F)F)cc1)CC3 | 5 | 1 | -1 | -63 | 2 | 2
COC(=O)c1cc(NC(=O)c2cccc(C(F)(F)F)c2)c(=O)oc1C/C=N/OCc1cccc(Cl)c1Cl | -3 | -4 | -2 | -19 | -2 | 27*
CC(C)(C)c1cc(CCC(=O)NCCc2ccccn2)cc(C(C)(C)C)c1O | 7 | 0 | -4 | 0 | 2 | 0
COCCn1c(SCCCC(=O)c2ccc(Br)cc2)nnc1-c1ccncc1 | 10 | -6 | 0 | 10 | 3 | 1
COc1ccc(S(=O)(=O)Oc2ccc(C(=S)N3CCOCC3)cc2OC)cc1 | 12 | 0 | 2 | -2 | 4 | -2
Cc1ccc(CCNS(=O)(=O)c2ccc3c(c2)C(C)(C)C(=O)N3C)cc1 | 0 | -2 | -4 | -9 | 11 | 25*
O=C1NC[C@@H](c2ccccc2)OC(=O)[C@@H](Cc2ccc(F)cc2)CC/C=C/C[C@H]1CC(=O)N(CCO)Cc1ccccc1 | 10 | . | . | 1 | 66* | 20
CCc1ccc(CNC(=O)c2cc3c(C)nc4ccccc4c3o2)cc1 | 2 | -4 | -3 | -6 | -1 | -13
Cc1cc(NC(=O)c2nn(C)c(C)c2Br)no1 | 6 | -6 | -4 | -3 | 2 | 0
COc1ccccc1/C=C/C=C1N=C(/C=C/c2ccc(Cl)cc2)OC/1=O | -22 | -3 | -4 | -9 | -16 | 30*
CN(C)c1cccc2c1C(=O)c1ccccc1C2=O | 4 | 2 | 0 | -2 | 4 | 9
C#CCOc1ccc(CNC[C@H]2O[C@@H](n3cnc4c(N)ncnc43)[C@H](O)[C@@H]2O)cc1 | 8 | . | . | 5 | 0 | -1
CN(CCO)C(=O)c1ccc(-c2nn(C)c(=O)c3ccccc23)cc1 | 6 | 3 | -3 | 5 | 3 | 3

Screening results as filed in PubChem BioAssay.
